Consider one compound from ChEMBL document CHEMBL4014344, “Discovery of the Soluble Guanylate Cyclase Stimulator Vericiguat (BAY 1021189) for the Treatment of Chronic Heart Failure” (J Med Chem, 2017).

For data set [1], the system named is Saphenous artery. The data set can be described thus: Inhibition of phenylephrine-induced contractions in Chinchilla rabbit saphenous artery rings administered at the beginning of the last resting period of 28 mins. It counts as functional. As to conditions: Oryctolagus cuniculus.
The target in data set [2] is T1, Cytochrome P450 3A4 (Homo sapiens, UniProt P08684). The data set can be described thus: Inhibition of human liver microsomes CYP3A4 using testosterone as substrate preincubated with compound followed by substrate addition. It counts as ADME. Background: Liver microsomes are vesicles of endoplasmic reticulum, rich in cytochrome P450 enzymes.
T1 sequence (P08684 whole entry): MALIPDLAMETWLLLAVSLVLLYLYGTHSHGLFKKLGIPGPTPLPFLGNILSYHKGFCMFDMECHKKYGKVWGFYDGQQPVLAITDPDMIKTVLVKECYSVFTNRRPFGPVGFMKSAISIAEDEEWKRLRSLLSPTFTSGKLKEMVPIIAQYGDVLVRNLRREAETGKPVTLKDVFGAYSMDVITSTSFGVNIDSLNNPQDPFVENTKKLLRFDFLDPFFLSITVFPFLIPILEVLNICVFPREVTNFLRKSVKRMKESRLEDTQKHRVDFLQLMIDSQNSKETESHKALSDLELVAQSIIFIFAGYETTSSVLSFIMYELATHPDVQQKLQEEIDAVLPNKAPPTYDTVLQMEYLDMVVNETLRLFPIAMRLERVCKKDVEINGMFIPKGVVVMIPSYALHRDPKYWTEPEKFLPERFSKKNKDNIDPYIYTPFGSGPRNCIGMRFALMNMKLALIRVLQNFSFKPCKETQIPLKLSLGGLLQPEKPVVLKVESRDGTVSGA
The test system of data set [3] is Rattus norvegicus. The data set can be described thus: Effect on mortality in L-NAME-treated renin transgenic rat co-expressing RenTG(mRRen2)27 assessed as increase in survival rate administered qd via oral gavage up to 21 days. In kind it is functional. In a few lines: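 L-NAME (50 mg/L, drinking water) treated male RenTG(mRRen2)27 rats aged 8 weeks. Placebo (n = 20) or 3 or 10 mg/kg/day by oral gavage qd (n = 15/group). Survival checked on days 1, 8, 15 and at study end (day 22).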

Another data set relates to Artery. The data set can be described thus: Inhibition of U46619-induced contractions in porcine coronary artery rings. As to conditions: Sus scrofa. In kind it is functional.
A further data set concerns the target T2, Cytochrome P450 2A6 (Homo sapiens, UniProt P11509).
T2 sequence (P11509 whole entry): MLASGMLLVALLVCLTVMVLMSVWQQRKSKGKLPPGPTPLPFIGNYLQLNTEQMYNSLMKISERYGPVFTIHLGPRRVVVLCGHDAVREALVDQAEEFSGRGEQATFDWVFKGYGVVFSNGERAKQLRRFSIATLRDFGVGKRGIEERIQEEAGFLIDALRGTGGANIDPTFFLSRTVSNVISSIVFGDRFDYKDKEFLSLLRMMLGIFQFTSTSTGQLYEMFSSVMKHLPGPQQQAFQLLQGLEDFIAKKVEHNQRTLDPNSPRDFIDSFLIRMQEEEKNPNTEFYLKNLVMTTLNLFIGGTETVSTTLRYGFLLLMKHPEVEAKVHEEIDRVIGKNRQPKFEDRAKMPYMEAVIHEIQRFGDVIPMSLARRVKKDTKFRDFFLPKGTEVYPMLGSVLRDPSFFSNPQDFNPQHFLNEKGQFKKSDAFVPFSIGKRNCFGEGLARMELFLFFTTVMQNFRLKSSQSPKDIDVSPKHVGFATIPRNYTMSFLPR
In words: Inhibition of human liver microsomes CYP2A6 using coumarin as substrate. In kind it is ADME.

The nature of data set [4]: Stimulation of rat sGC expressed in CHO cells using GTP as substrate assessed as increase in cGMP formation treated for 6 mins by luminescence assay. In kind it is cell-based. A digest of the protocol: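 CHO reporter cells overexpressing sGC, cultured 1 or 2 d, then loaded 3 h with coelenterazine in calcium-free Tyrode. Compound serial dilutions applied 6 min. Calcium added (final 3 mM) and luminescence read for 40 s by CCD camera. SNAP co-applied at 30 or 100 nM where stated. ODQ condition: 10 μM ODQ pretreatment for 3 h.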

The target in another data set is T3, Cytochrome P450 1A2 (Homo sapiens, UniProt P05177).
T3 sequence (P05177 whole entry): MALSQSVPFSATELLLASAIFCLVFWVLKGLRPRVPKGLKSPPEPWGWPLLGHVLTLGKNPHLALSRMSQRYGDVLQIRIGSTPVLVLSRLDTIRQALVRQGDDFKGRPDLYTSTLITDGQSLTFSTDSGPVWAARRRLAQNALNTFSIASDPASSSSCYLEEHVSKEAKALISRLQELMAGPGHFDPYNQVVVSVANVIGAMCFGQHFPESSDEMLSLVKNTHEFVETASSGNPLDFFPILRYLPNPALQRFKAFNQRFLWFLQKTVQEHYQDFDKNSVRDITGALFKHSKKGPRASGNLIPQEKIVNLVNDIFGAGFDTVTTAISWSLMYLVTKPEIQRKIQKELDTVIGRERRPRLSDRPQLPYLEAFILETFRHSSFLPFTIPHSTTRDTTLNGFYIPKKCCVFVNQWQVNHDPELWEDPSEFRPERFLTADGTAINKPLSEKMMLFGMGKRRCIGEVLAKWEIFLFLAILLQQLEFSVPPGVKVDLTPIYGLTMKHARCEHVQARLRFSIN
In words: Inhibition of human liver microsomes CYP1A2 using phenacetin as substrate. It counts as ADME.

Data set [5] can be described thus: Clearance in rat hepatocytes at 1 uM up to 90 mins by LC-MS/MS analysis. It counts as ADME, cell-based, Hepatocyte. A digest of the protocol:
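Rat hepatocytes at 1 × 10^6 viable cells/mL (trypan blue-corrected) in Williams' medium E, 1 μM substrate, MeCN ≤1%, 37 °C, pH 7.4. Sampled at 2−90 min, quenched with MeCN, analysed by LC-MS/MS.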

Data set [6] has as its system Saphenous artery. In words: Vasorelaxant activity in normal Chinchilla rabbit saphenous artery ring administered at the beginning of the last resting period of 28 mins. In kind it is functional. The note with it: Oryctolagus cuniculus.
The nature of data set [7]: Clearance in iv dosed Beagle dog blood after 24 hrs by LC-MS analysis. The note with it: whole blood. In kind it is ADME, organism-based, Canis lupus familiaris. A digest of the protocol: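 Male Wistar rats and female beagle dogs. iv in plasma/DMSO (rat) or H2O/PEG 400/EtOH (dog). Oral gavage in H2O/PEG 400/EtOH for both. Rats jugular-catheterised ≥1 d before dosing. Usually >10 blood samples, at least two after 24 h. Plasma quantified by LC-MS with internal standard. CL, t1/2, Vss and F calculated from plasma curves. Blood clearance via blood/plasma ratio (20 min blood incubation).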

In data set [8] the target is T1, Cytochrome P450 3A4. The data set can be described thus: Inhibition of human liver microsomes CYP3A4 using midazolam as substrate. It counts as ADME.
A further data set concerns the target Cytochrome P450 2C9 (Homo sapiens, UniProt P11712). The data set can be described thus: Inhibition of human liver microsomes CYP2C9 using diclofenac as substrate. It counts as ADME.
Data set [9] concerns the target T1, Cytochrome P450 3A4. The data set can be described thus: Inhibition of human liver microsomes CYP3A4 using testosterone as substrate. It counts as ADME.
Data set [10] deals with Rattus norvegicus. In words: Antihypertensive activity in L-NAME-treated renin transgenic rat co-expressing RenTG(mRRen2)27 assessed as reduction in heart hypertrophy in left ventricle administered qd via oral gavage up to 21 days. It counts as functional. A digest of the protocol: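 Renin transgenic RenTG(mRRen2)27 male rats, 8 weeks old, on L-NAME drinking water (50 mg/L). Dosed by gavage qd with placebo (n = 20) or 3 or 10 mg/kg/day (n = 15 each). At day 22 animals were anesthetized and sacrificed, and left and right ventricles were dissected and weighed for hypertrophy. Unpaired t test versus placebo.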

The target of a further data set is T4, Cytochrome P450 2B6 (Homo sapiens, UniProt P20813).
T4 sequence (P20813 whole entry): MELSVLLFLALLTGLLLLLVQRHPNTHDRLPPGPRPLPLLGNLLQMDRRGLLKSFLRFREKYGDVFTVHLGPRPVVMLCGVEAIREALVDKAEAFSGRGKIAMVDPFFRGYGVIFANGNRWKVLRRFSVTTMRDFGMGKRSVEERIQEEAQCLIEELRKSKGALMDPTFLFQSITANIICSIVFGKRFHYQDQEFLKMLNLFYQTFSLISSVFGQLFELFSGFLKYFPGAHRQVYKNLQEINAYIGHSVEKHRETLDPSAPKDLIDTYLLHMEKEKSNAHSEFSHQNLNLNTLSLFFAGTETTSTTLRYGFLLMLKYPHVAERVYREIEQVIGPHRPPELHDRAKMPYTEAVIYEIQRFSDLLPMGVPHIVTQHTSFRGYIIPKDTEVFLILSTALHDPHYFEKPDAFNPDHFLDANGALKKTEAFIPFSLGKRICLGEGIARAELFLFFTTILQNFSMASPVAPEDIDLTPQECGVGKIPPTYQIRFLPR
In words: Inhibition of human liver microsomes CYP2B6 using bupropion as substrate. It counts as ADME.

Usually IC50 stands for the concentration needed to halve the response being measured. The EC50 is the concentration needed to bring the measured effect to its halfway point. The term clearance denotes a measure of how efficiently the substance is removed, as volume per time. High values mean efficient removal, low ones inefficient removal.

Some results are limits rather than exact numbers.

Sequence of Cytochrome P450 2C9 (P11712 whole entry): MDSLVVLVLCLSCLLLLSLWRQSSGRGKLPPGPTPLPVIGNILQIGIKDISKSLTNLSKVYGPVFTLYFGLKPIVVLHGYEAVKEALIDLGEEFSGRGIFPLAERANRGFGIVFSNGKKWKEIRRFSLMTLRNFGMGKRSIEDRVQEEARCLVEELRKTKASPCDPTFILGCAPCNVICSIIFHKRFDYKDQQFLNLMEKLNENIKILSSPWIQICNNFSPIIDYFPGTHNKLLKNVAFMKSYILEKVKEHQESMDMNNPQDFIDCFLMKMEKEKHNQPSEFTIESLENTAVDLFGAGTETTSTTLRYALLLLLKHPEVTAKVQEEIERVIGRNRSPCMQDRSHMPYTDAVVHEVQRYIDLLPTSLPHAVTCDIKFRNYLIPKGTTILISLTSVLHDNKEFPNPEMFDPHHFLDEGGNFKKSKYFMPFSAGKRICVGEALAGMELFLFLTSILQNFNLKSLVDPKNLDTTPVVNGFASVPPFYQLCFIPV

For `COC(=O)Nc1c(N)nc(-c2nn(Cc3ccccc3F)c3ncc(F)cc23)nc1N` [VERICIGUAT], the half-inhibitory concentration (IC50) with Saphenous artery [1] was 798 nM; on Cytochrome P450 3A4 [2], > 50000 nM; with Artery it was 956 nM; on Cytochrome P450 2A6, > 50000 nM; against Cytochrome P450 1A2, > 50000 nM; with Saphenous artery [6], 5.6 nM. The IC50 at Cytochrome P450 3A4 [8], against Cytochrome P450 2C9, against Cytochrome P450 3A4 [9] and against Cytochrome P450 2B6 was > 50000 nM in each case. The Activity entry with Rattus norvegicus [3] and in the data set with Rattus norvegicus [10] was “Dose-dependent effect” each time. Further, the concentration giving a half-maximal response (EC50) in data set [4] is 1000 nM. Besides, the CLhep predicted at 1 µM in data set [5] was 1.67 mL/min/kg. In [7], the clearance is 3.33 mL/min/kg.
